Source: PubChem (several laboratories)
LEDGF integ inh = blockers of LEDGF/p75-dependent integrase strand transfer – biochemical, TR-FRET, high throughput, primary screen | inhibition, % at 3.7 µM | AID 743269, 2014 | TR-FRET IN-LEDGF/p75 DNA integration, Eu/Cy5 | 370,000 tested, 0.64% active;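 active = inhibition above the screen-wide mean plus 3 SD, cut at about 13% in these data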;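 note: signal is the Cy5 over europium emission ratio at 671 and 618 nm; 0% = plate median of compound wells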
MBD2 DNA inh = inhibitors of MBD2 binding to methylated DNA, primary screen, biochemical, TR-FRET, DNA-binding domain, human; AID 686964, 2013; Methyl-CpG-binding domain protein 2 (Homo sapiens), Q9UBB5; MBD2 binding to methylated oligonucleotide; 370,000 tested, 0.31% active; inhibition, % at 4.4 µM; in the data active = inhibition above about 13%
ATG4B inhibitor = ATG4B protease inhibitors, primary screen, biochemical, fluorescence, uHTS; 340,000 tested, 0.51% active; inhibition, % at 8.33 µM; ATG4B cleavage of LC3-PLA2, NBD-HPC fluorescence, 1 h; Cysteine protease ATG4B (Homo sapiens), Q9Y4P1; in the data active = inhibition above about 40%
CSN deneddyl inh = inhibitors of CSN-mediated cullin deneddylation, primary screen, biochemical, fluorescence polarization, uHTS; COP9 signalosome complex subunit 5 (Homo sapiens), Q92905; Purified CSN, SCF-Nedd8-OG deneddylation; inhibition, % at 12.5 µM; 360,000 tested, 0.38% active;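 active = pattern-corrected inhibition above about 35%, with an unprinted fluorescence ratio check between 0.5 and 1.5, limit read from the data, passing the limit was not always enough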;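 note: 0% = enzyme with substrate and 100% = substrate without enzyme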
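Test system: Human Csn5 produced in HEK293T cells | Compound: 12.5 µM single point | Times: 90 min, room temperature | Signal: Fluorescence polarization readout | Read-out basis: % inhibition of substrate cleavage by Csn5 | Controls: no-enzyme wells high, enzyme-with-substrate wells low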
UHRF1 MBD2 ctr = UHRF1 methylated DNA binding inhibitors, primary screen, counter-screen for MBD2 inhibitor project, biochemical, TR-FRET, human UHRF1, single concentration; E3 ubiquitin-protein ligase UHRF1 (Homo sapiens), Q96T88; UHRF1 binding to methylated oligo; inhibition, % at 4.4 µM; 370,000 tested, 0.75% active; in the data active = inhibition above about 21%;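 note: UHRF1 SRA domain binding a hemimethylated CpG hairpin DNA probe; 0% = median of test compound wells and 100% = reference inhibitor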
Target sequence (Q96T88 whole entry, looked up, the tested form may be a part): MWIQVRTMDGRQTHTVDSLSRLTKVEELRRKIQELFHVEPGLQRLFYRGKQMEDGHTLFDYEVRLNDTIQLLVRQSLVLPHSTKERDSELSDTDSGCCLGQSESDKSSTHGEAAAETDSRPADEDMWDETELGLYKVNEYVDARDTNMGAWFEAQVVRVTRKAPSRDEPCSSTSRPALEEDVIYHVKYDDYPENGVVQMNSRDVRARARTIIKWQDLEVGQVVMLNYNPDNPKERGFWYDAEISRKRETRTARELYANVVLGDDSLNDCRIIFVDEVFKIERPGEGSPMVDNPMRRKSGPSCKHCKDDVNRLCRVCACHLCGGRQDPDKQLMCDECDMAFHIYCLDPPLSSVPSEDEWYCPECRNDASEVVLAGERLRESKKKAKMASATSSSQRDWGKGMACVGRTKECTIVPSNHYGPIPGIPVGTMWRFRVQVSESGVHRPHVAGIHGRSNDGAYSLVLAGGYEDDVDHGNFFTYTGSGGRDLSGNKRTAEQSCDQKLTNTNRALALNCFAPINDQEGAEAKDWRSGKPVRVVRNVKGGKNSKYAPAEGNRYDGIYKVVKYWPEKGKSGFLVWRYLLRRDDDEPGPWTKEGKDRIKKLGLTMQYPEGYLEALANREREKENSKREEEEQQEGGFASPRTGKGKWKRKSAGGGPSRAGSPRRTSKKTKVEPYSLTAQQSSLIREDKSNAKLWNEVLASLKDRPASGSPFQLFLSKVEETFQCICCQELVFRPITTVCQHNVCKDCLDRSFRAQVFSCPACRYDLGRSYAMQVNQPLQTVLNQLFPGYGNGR
rCAG RNA binder = binders of r(CAG) RNA repeats, primary screen, biochemical, fluorescence; inhibition, % at 3 µM; AID 651821, 2012; 370,000 tested, 1.3% active; r(CAG) RNA repeat, TO-PRO-1 dye displacement fluorescence;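 active = inhibition above the plate cutoff, the mean of all test compounds on that plate plus 3 SD, cut at about 35% in these data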;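 note: 0% = DMSO alone and 100% = 100 µM mitoxantrone as full dye displacement; higher means more dye released from RNA so lower well fluorescence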
ATG4B conf = ATG4B protease inhibitors, retest, confirmation, biochemical, fluorescence, single concentration. shares compounds with ATG4B inhibitor. ATG4B protease fluorescent substrate cleavage assay. inhibition, % at 8.33 µM. 320 tested, 92% active. AID 504757, 2011; in the data active = inhibition above about 39%
PLA2 ctr = PLA2 enzyme inhibition, counter-screen for ATG4B inhibitor project, biochemical, single concentration, uHTS hits | shares compounds with ATG4B inhibitor | inhibition, % at 8.33 µM | 1,600 tested, 66% active | AID 588402, 2011 | purified PLA2, NBD-C6-HPC fluorescence, 45 min; in the data active = inhibition above about 50%
The depositor's hits bear a star; / = no result given. A selection: hits, their analogues and other compounds. The true share with any hit is near 3.1%.

SMILES | LEDGF integ inh | MBD2 DNA inh | ATG4B inhibitor | CSN deneddyl inh | UHRF1 MBD2 ctr | rCAG RNA binder | PLA2 ctr | others
O=C(CC1C(=O)NCCN1Cc1c(F)cccc1Cl)NCCC1=CCCCC1 (stereo unspecified) | 4.4 | -6.4 | -4.2 | -2.7 | -1.3 | -2.1 | /
C=CCN1C(=O)c2n[nH]c(COC)c2C1c1ccc(C)cc1 (stereo unspecified) | -1.5 | 1.4 | / | / | 1.1 | -0.6 | /
CCCC1CCC2(CC1)CCC2OC(=O)Nc1cccc(C(F)(F)F)c1 (stereo unspecified) | -1.9 | -1.1 | / | / | 3.2 | / | /
NC(=O)c1ccc(C(F)(F)F)n(Cc2c(Cl)cccc2Cl)c1=O | 0.4 | 0.3 | 46.6* | 5.6 | -0.6 | -5.5 | 49.5
O=C(CSc1nc2ccccc2n1Cc1ccccc1Cl)NN=C/C(Br)=C/c1ccccc1 | -2.6 | -0.4 | / | / | -3.2 | 7.1 | /
O=c1c2ccccc2nc(SCc2ccc([N+](=O)[O-])cc2)n1-c1ccccc1 | -2.5 | -1.5 | 40.0* | 1.3 | -0.4 | 5.1 | 49.7
Cc1ccccc1OCC(=O)Nc1cc(S(=O)(=O)N2CCCCC2)ccc1N1CCN(C)CC1 | 2.0 | -4.5 | 46.2* | -7.0 | 0.3 | -7.3 | 50.5*
Cc1ccc(S(=O)(=O)N(C)C[C@@H]2OCCCC[C@H](C)Oc3ccc(NC(=O)Nc4ccc(F)cc4)cc3C(=O)N([C@H](C)CO)C[C@H]2C)cc1 | 0.2 | -4.0 | / | 1.2 | 1.5 | 13.5 | /
CC1(C)C(/C=C/C=C/C=C/C=C2\N(CCCCS(=O)(=O)O)c3ccc4ccccc4c3C2(C)C)=[N+](CCCCS(=O)(=O)[O-])c2ccc3ccccc3c21 | / | / | 90.0* | 82.7 | / | / | 94.6*
CCN(CC)c1ccc(-c2nn3c(-c4ccc(C(C)(C)C)cc4)nnc3s2)cc1 | 2.5 | 1.1 | / | / | -1.3 | 3.5 | /
Cc1ccc(S(=O)(=O)N2[C@@H](c3ccc(C(C)(C)C)cc3)C(C(=O)O)=CC[C@H]2c2ccc(Cl)cc2)cc1 | -2.5 | 2.7 | 45.7* | 12.4 | 2.0 | 89.4* | 54.5*
O=C(COc1ccccc1Cl)N1CCN(c2ccccn2)CC1 | 4.8 | 0.3 | 91.9* | 7.1 | -2.0 | -3.1 | -4.7
O=C(Oc1cccc2ccccc12)c1ccncc1 | -3.7 | -0.9 | -13.2 | 1.7 | -2.0 | -3.5 | /
Cc1c(C(=O)N2CCc3ccccc3C2)sc2nc(-c3ccccc3)cn12 | -2.8 | 1.8 | 44.9* | 5.8 | 3.3 | -0.5 | 53.0*
COCCN=c1scc(-c2cc(OC)c(OC)c(OC)c2)n1/N=C/c1c(C)[nH]c2ccccc12 | -0.5 | -6.1 | 42.6* | 11.7 | 2.5 | 19.1 | 70.6*
CC(=O)Nc1nc2cc([N+](=O)[O-])ccc2s1 | -1.3 | -1.0 | -5.1 | -1.2 | -4.0 | 0.5 | /
Cc1cc(C(=O)NCc2cccs2)no1 | -1.8 | -0.3 | -0.2 | 0.9 | 6.0 | 0.9 | /
O=[N+]([O-])c1ccc(COc2cccc(CNc3ccc(F)cc3)c2)cc1 | 0.9 | -1.8 | 4.6 | 3.0 | 0.5 | 5.2 | /
C=CCN(CC#CC1=CCCCC1)CC1CC1 | 0.8 | -1.7 | / | / | 2.7 | -1.4 | /
CC(C)(C)C(=O)OC12CCCN(C1)/C(=C/c1ccc(Cl)cc1)C2 (stereo unspecified) | 0.3 | 2.1 | / | / | 0.9 | 2.7 | /
COC(=O)[C@]12C[C@H](CC(=O)NCCC(C)C)C(=O)N(Cc3ccccc3)C1=C[C@H](C(C)(C)C)O[C@@H]2C | 0.5 | 0.3 | / | / | 1.1 | 0.0 | /
COC(=O)c1ccc(Cn2ccc3ccc(-c4ccc5ccn(C(=O)c6cccc(OC)c6)c5c4)cc32)cc1 | 2.3 | 2.0 | / | / | -1.8 | 8.4 | /
Cc1ccc(N2C(=O)CN(Cc3sccc3C)C2=S)cc1C | 0.0 | 2.8 | 95.2* | -0.6 | 5.1 | 3.4 | 94.3*
Cc1ccccc1CN1CCCCC(NC(=O)c2cc(-c3ccccc3)no2)C1=O (stereo unspecified) | -2.9 | 1.5 | / | / | -0.4 | 5.4 | /
OC(c1cc(-c2cccc(Cl)c2)nc2ccccc12)C1CCCCN1 (stereo unspecified) | -5.2 | 1.6 | 42.5* | -2.7 | -1.8 | 28.1 | 65.8*
SMILES | LEDGF integ inh | MBD2 DNA inh | ATG4B inhibitor | CSN deneddyl inh | UHRF1 MBD2 ctr | rCAG RNA binder | PLA2 ctr | others
O=C(NN=C1CCCCCC1)c1cn(-c2ccccc2)nc1-c1ccccc1 | 0.1 | -0.4 | 43.4* | 0.9 | 6.0 | 5.5 | 3.3 | ATG4B conf=62.1*
CCOC(=O)c1oc2ccc(Br)cc2c1NC(=O)CN1CCN(C)CC1 | 0.5 | -4.9 | -1.0 | -2.7 | -3.4 | -8.4 | /
CC(C)(C)c1ccc(-c2nc(C#N)c(N3CCC(C(N)=O)CC3)o2)cc1 | 3.6 | -1.9 | 56.4* | 4.6 | 0.8 | 4.2 | 56.1*
C=CCNC(=O)N1CCC(c2nc3ccc(Cl)cc3[nH]2)CC1 | 4.9 | 0.8 | / | / | 0.7 | 1.7 | /
COc1ccc(-c2nn(-c3ccccc3)cc2/C=C2/SC(=S)N(CCC(=O)O)C2=O)cc1 | 0.1 | -6.2 | 1.6 | 17.1 | -7.7 | 19.9 | /
Cc1nn(Cc2c(F)c(F)c(F)c(F)c2F)c(C)c1NC(=O)c1cccc(COc2ccccc2Cl)c1 | 2.0 | -3.9 | 63.4* | -3.4 | -2.0 | 4.3 | 56.2*
O=S1(=O)c2c(cccc2N2CCSCC2)Oc2ccccc2CN1Cc1cn(Cc2ccc(C(F)(F)F)cc2)nn1 | 3.3 | -6.5 | / | / | 0.2 | 8.2 | /
COc1ccc(Cc2c(-c3ccc(C#N)cc3)nc3c(Cl)cc(C(F)(F)F)cn23)c(C)c1 | 2.2 | 1.4 | / | 0.9 | 17.9 | 7.3 | /
C=CCN1C(=O)[C@H](CC(=O)NCCCOCCCC)[C@@]2(C(=O)OCC)CCCC=C12 | 6.6 | -5.8 | / | / | -2.6 | 8.2 | /
Brc1ccc2[nH]c3c(N4CCc5ccccc5C4)ncnc3c2c1 | / | / | 48.0* | / | / | / | 63.4*
COC(=O)c1ccc(C(=O)N2CCCC(Nc3ccc(C(C)C)cc3)C2)nc1 (stereo unspecified) | -3.7 | -3.5 | 42.1* | 2.2 | -0.8 | -8.4 | 42.3 | ATG4B conf=78.3*
CN(C)c1ccc(C(=O)N2CCCC2)cc1 | 1.2 | 4.8 | 0.2 | -2.0 | 3.7 | -1.1 | /
